# Experimental data taken from ChEMBL document CHEMBL2146400, “Antiophidic solanidane steroidal alkaloids from Solanum campaniforme” (J Nat Prod, 2011).
# Calls of active or inactive are those of the source. The calls are words filed in the database; no cut-off is given here.
# Tests used:
# [1] = tested on: Bothrops pauloensis; test: Antihemorrhagic activity against Bothropoides pauloensis venom-induced hemorrhage in Swiss mouse assessed as reduction in intensity of hemorrhage area at 50 ug preincubated with venom for 30 mins before venom injection measured 2 hrs post dose; format: functional
# How it was run: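 Venom (50 μg) was premixed with 50 μg alkaloid in 50 μL 1% DMSO–PBS, pH 7.2, and held 30 min at 37 °C before injection. At 2 h, five mice were killed and the inner dorsal skin was imaged. Intensity I = A × (N − H): A is area in mm2, N and H are mean colour intensity of normal and hemorrhagic skin. ANOVA/Dunnett.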
# [2] = tested on: Bothrops pauloensis; test: Antihemorrhagic activity against Bothropoides pauloensis venom-induced hemorrhage in Swiss mouse assessed as decrease in hemorrhagic area at 50 ug preincubated with venom for 30 mins before venom injection measured 2 hrs post dose; format: functional
# How it was run: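 Mice received 50 μL of 1% DMSO–PBS (pH 7.2) holding 50 μg B. pauloensis venom plus 50 μg alkaloid, preincubated 30 min at 37 °C. Vehicle-only negative controls. Five animals were killed at 2 h, and the inner dorsal skin was photographed. Hemorrhagic area was measured in mm2. Mean ± SEM, ANOVA with Dunnett's test.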
# [3] = tested on: HCT-8; test: Antiproliferative activity against human HCT8 cells; format: functional, cell-based
# [4] = target: T1, Basic phospholipase A2 homolog BnSP-7 (Bothropoides pauloensis) (UniProt Q9IAT9); test: Inhibition of Phospholipase A2 Asp49 in Bothropoides pauloensis at 1:1 venom to drug ratio incubated up to 40 mins using 4N3OBA substrate by multiwell plate reader method; conditions: Bothrops pauloensis
# T1 sequence (whole entry): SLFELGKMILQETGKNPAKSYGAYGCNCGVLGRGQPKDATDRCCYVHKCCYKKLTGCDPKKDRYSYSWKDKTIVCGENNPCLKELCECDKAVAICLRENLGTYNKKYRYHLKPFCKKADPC
# How it was run: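 Whole venom (1 mg/mL), alone or preincubated 1:1 (w:w) with compound, was added to Tris-HCl 0.1 M, Ca2+ 0.01 M, pH 8.0, with 4-nitro-3-octanoyloxybenzoic acid substrate. Mixture was kept at 37 °C up to 40 min, reading A425 every 5 min. V0 came from the absorbance increase after 20 min.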
# [5] = tested on: HL-60; test: Antiproliferative activity against human HL60 cells; format: functional, cell-based
# [6] = Fntinecrotizing activity against Bothropoides pauloensis venom-induced hemorrhage in Swiss mouse assessed as reduction in skin necrotic regions at 50 ug preincubated with venom for 30 mins before venom injection measured 2 hrs post dose; format: ADME, tissue-based, Skin of body; conditions: bothrops pauloensis, in vivo
# [7] = tested on: SF-295; test: Antiproliferative activity against human SF295 cells; format: functional, cell-based
# [8] = tested on: Bothrops pauloensis; test: Antiophidic activity against Bothropoides pauloensis venom-induced myotoxicity in Swiss mouse assessed as creatine kinase level at 50 ug preincubated with venom for 30 mins before venom injection measured 2 to 48 hrs post dose; format: functional
# How it was run: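 Injected mixture was 50 μg venom with 50 μg alkaloid in 50 μL 1% DMSO–PBS (pH 7.2), preincubated 30 min at 37 °C; vehicle controls. Retro-orbital blood was taken at 2, 4, 8, 24 and 48 h. Plasma creatine kinase was measured by UV kit, in U/L (1 U = 1 μmol NADH/min at 37 °C). Mean ± SEM.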
# [9] = tested on: MDA-MB-435; test: Antiproliferative activity against human MDA-MB-435 cells; format: functional, cell-based
Structure (SMILES),Activity [1],Activity [2],Activity [3],inhibition [4],Activity [5],Activity [6],Activity [7],Activity [8],Activity [9]
C[C@H]1C[C@H]2O[C@]23[C@@H](C)[C@H]2[C@H](C[C@H]4[C@@H]5CCC6=CC(=O)C=C[C@]6(C)C5=CC[C@]24C)N3C1,Active,Active,inactive,inactive,inactive,Active,inactive,Active,inactive
C[C@H]1C[C@H]2O[C@]23[C@@H](C)[C@H]2[C@H](C[C@H]4[C@@H]5CCC6=CC(=O)C=C[C@]6(C)[C@H]5CC[C@]24C)N3C1 (relative stereo),Active,Active,inactive,inactive,inactive,Active,inactive,Active,inactive
Cc1ccc(O)cc1CC[C@@H]1[C@@H](O)CC[C@]2(C)[C@@H]3[C@H](C[C@@H]12)N1C[C@@H](C)C[C@H]2O[C@]21[C@H]3C (relative stereo),–,–,inactive,inactive,inactive,–,inactive,Active,inactive
